{"source": "ChEMBL document CHEMBL1134365", "about": "“Synthesis and Src kinase inhibitory activity of a series of 4-phenylamino-3-quinolinecarbonitriles” (J Med Chem, 2001)", "note": "pIC50: −log10 of the molar value.", "data": [{"target": "T1, Proto-oncogene tyrosine-protein kinase Src (Homo sapiens, UniProt P12931)", "T1 sequence (P12931 2-536 limits assumed)": "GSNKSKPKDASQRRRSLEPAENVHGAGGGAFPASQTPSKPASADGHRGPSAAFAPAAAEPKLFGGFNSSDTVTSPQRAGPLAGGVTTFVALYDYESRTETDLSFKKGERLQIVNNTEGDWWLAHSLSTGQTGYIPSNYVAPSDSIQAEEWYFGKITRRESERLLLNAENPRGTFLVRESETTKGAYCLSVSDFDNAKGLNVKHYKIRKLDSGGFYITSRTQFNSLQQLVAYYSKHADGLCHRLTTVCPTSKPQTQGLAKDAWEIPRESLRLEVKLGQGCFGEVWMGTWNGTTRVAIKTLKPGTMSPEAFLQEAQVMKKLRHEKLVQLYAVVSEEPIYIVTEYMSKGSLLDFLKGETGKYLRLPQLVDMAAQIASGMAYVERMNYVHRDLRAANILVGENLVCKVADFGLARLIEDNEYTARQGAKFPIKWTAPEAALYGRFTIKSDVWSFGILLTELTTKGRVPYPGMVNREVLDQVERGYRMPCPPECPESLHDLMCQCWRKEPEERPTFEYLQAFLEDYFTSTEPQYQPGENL", "experiment": "Inhibition of Src Kinase at 0.1 mM ATP", "outline": "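Compound is preincubated 10 min at 30 °C, then the reaction is started with ATP (100 μM final) and run 1 h at 30 °C. It is stopped with EDTA and read by ELISA for tyrosine phosphorylation. Compounds are run in duplicate; values are the mean of at least two determinations.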", "values": [{"smiles": "COc1cc2ncc(C#N)c(Nc3ccc(Cl)cc3Cl)c2cc1OC", "pIC50": 7.64}]}, {"target": "T1, Proto-oncogene tyrosine-protein kinase Src", "experiment": "Inhibition of Src Kinase at 1 mM ATP", "outline": "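Src ELISA kinase assay with Src (3 units/reaction) and cdc2 substrate peptide in Tris-HCl pH 7.5 buffer with MgCl₂, EGTA and vanadate. After a 10 min, 30 °C preincubation with compound, the reaction is started with ATP raised to 1 mM and run 1 h at 30 °C. It is stopped with EDTA and phosphotyrosine is detected by ELISA.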", "values": [{"smiles": "COc1cc2ncc(C#N)c(Nc3ccc(Cl)cc3Cl)c2cc1OC", "pIC50": 6.89}]}, {"target": "T1, Proto-oncogene tyrosine-protein kinase Src", "experiment": "Inhibition of Src Kinase at 5 mM ATP", "outline": "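Same Src ELISA format: enzyme at 3 units/reaction, cdc2 peptide substrate, Tris-HCl pH 7.5/MgCl₂/EGTA/Na₃VO₄ buffer, and 10 min compound preincubation at 30 °C. ATP is raised to 5 mM to start the reaction, which runs 1 h at 30 °C. It is quenched with EDTA and phosphorylation is read by ELISA.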", "values": [{"smiles": "COc1cc2ncc(C#N)c(Nc3ccc(Cl)cc3Cl)c2cc1OC", "pIC50": 6.57}]}, {"target": "T1, Proto-oncogene tyrosine-protein kinase Src", "experiment": "Inhibitory activity against human c-Src Kinase was measured using ELISA assay", "outline": "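Src (3 units/reaction) and cdc2 substrate peptide were preincubated with compound for 10 min at 30 °C in 50 mM Tris-HCl pH 7.5, 10 mM MgCl2, 0.1 mM EGTA and 0.5 mM Na3VO4. ATP was added to 100 μM final, the reaction ran 1 h at 30 °C, and EDTA stopped it. Phosphotyrosine was read by ELISA kit.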", "values": [{"smiles": "COc1cc2ncc(C#N)c(Nc3cc(Cl)ccc3Cl)c2cc1OC", "pIC50": 7.40}, {"smiles": "COc1cc2ncc(C#N)c(Nc3cc(Cl)cc(Cl)c3)c2cc1OC", "pIC50": 5.96}, {"smiles": "CCCCOc1cc2ncc(C#N)c(Nc3ccc(Cl)cc3Cl)c2cc1OCCCC", "pIC50": 6.80}, {"smiles": "COc1cc2ncc(C#N)c(Nc3ccc(Cl)cc3Cl)c2cc1OCCCN1CCOCC1", "pIC50": 6.66}, {"smiles": "COc1cc2ncc(C#N)c(Nc3ccc(Cl)cc3I)c2cc1OC", "pIC50": 8.21}, {"smiles": "COc1cc2ncc(C=O)c(Nc3ccc(Cl)cc3Cl)c2cc1OC", "pIC50": 6.60}, {"smiles": "COc1cc2ncc(C#N)c(Nc3ccc(Cl)cc3Cl)c2cc1OC", "pIC50": 7.52}, {"smiles": "COc1cc2ncc(C#N)c(Nc3ccc(Br)cc3Cl)c2cc1OC", "pIC50": 7.82}, {"smiles": "COc1ccc2c(Nc3ccc(Cl)cc3Cl)c(C#N)cnc2c1", "pIC50": 6.70}, {"smiles": "N#Cc1cnc2cc(OCCCN3CCOCC3)c(OCCCN3CCOCC3)cc2c1Nc1ccc(Cl)cc1Cl", "pIC50": 7.72}, {"smiles": "COc1cc2ncc(C#N)c(Nc3cccc(Cl)c3Cl)c2cc1OC", "pIC50": 7.05}, {"smiles": "COc1cc2ncc(C#N)c(Nc3ccc(Cl)cc3Br)c2cc1OC", "pIC50": 8.00}, {"smiles": "COc1cc2ncc(C#N)c(Nc3ccccc3Cl)c2cc1OC", "pIC50": 7.02}, {"smiles": "COc1cccc2ncc(C#N)c(Nc3ccc(Cl)cc3Cl)c12", "pIC50": 5.92}, {"smiles": "COc1cc2ncc(C#N)c(Nc3ccc(I)cc3Cl)c2cc1OC", "pIC50": 7.02}, {"smiles": "COc1cc2c(Nc3ccc(Cl)cc3Cl)c(C#N)cnc2cc1OCCCN1CCOCC1", "pIC50": 8.42}, {"smiles": "COc1ccc2ncc(C#N)c(Nc3ccc(Cl)cc3Cl)c2c1", "pIC50": 6.49}, {"smiles": "COc1cc2ncc(C#N)c(Nc3ccc(Cl)c(Cl)c3)c2cc1OC", "pIC50": 7.24}, {"smiles": "COc1cc2ncc(C#N)c(Nc3c(Cl)cccc3Cl)c2cc1OC", "pIC50": 7.21}, {"smiles": "COc1cc2ncnc(Nc3ccc(Cl)cc3Cl)c2cc1OC", "pIC50": 6.60}, {"smiles": "COc1cc2nccc(Nc3ccc(Cl)cc3Cl)c2cc1OC", "pIC50": 7.08}, {"smiles": "COc1cc2ncc(C#N)c(Nc3ccc(Cl)cc3F)c2cc1OC", "pIC50": 7.28}, {"smiles": "COc1cc2c(Nc3ccc(Cl)cc3Cl)c(C#N)cnc2cc1OCCCN1CCN(C)CC1", "pIC50": 8.06}, {"smiles": "CCOc1cc2ncc(C#N)c(Nc3ccc(Cl)cc3Cl)c2cc1OCC", "pIC50": 7.96}, {"smiles": "COc1cc2c(Nc3ccc(Cl)cc3Cl)c(C#N)cnc2cc1OCCCN1CCC(O)CC1", "pIC50": 8.46}, {"smiles": "COc1cc2ncc(C#N)c(Nc3ccc(Cl)cc3)c2cc1OC", "pIC50": 7.28}, {"smiles": "COc1cc2ncc(C#N)c(Sc3ccc(Cl)cc3Cl)c2cc1OC", "pIC50": 5.66}]}, {"target": "T1, Proto-oncogene tyrosine-protein kinase Src", "experiment": "Inhibition of Src Kinase at 1 uM", "units": {"inhibition": "%"}, "values": [{"smiles": "COc1cc2ncc(C#N)c(N(C)c3ccc(Cl)cc3Cl)c2cc1OC", "inhibition": 32}, {"smiles": "COc1cc2ncc(C(=O)O)c(Nc3ccc(Cl)cc3Cl)c2cc1OC", "inhibition": "< 20"}, {"smiles": "COc1cc2/c(=N/c3ccc(Cl)cc3Cl)c(C#N)cn(C)c2cc1OC", "inhibition": "< 20"}, {"smiles": "COc1cccc2c(Nc3ccc(Cl)cc3Cl)c(C#N)cnc12", "inhibition": "< 20"}, {"smiles": "CCOC(=O)c1cnc2cc(OC)c(OC)cc2c1Nc1ccc(Cl)cc1Cl", "inhibition": "< 20"}, {"smiles": "N#Cc1cnc2cc(O)c(O)cc2c1Nc1ccc(Cl)cc1Cl", "inhibition": "< 20"}, {"smiles": "COc1cc2ncc(C#N)c(NCc3ccc(Cl)cc3Cl)c2cc1OC", "inhibition": 24}, {"smiles": "COc1cc(OC)c2c(Nc3ccc(Cl)cc3Cl)c(C#N)cnc2c1", "inhibition": 52}, {"smiles": "N#Cc1cnc2ccccc2c1Nc1ccc(Cl)cc1Cl", "inhibition": "< 20"}, {"smiles": "COc1cc2ncc(C#N)c(NC(=O)c3ccc(Cl)cc3Cl)c2cc1OC", "inhibition": "< 20"}, {"smiles": "COc1cc2ncc(C#N)c(Oc3ccc(Cl)cc3Cl)c2cc1OC", "inhibition": 37}, {"smiles": "COc1cc2ncc(CO)c(Nc3ccc(Cl)cc3Cl)c2cc1OC", "inhibition": "< 20"}, {"smiles": "COc1cc2ncc(C(N)=O)c(Nc3ccc(Cl)cc3Cl)c2cc1OC", "inhibition": "< 20"}]}]}
